Assay results gathered from unrelated publications.
Each line is one published result; the experiments were not run side by side.
Palmitoyl-protein thioesterase 1: Palmitoyl-protein thioesterase 1 (Homo sapiens, UniProt P50897)
Transmembrane protease serine 6: Transmembrane protease serine 6 (Homo sapiens, UniProt Q8IU80)

SMILES | target | effect on | mode | technique | tested at | measurement | result
COc1cc(-c2cncc3c2CN(C)Cc2cc(N4CCNCC4)ccc2-3)cc(OC)c1OC | Epidermal growth factor receptor (EGFR, Homo sapiens, UniProt P00533, L858R) | enzyme activity | inhibitor | – | 1 µM | remaining activity | 36%
CC(=O)O[C@@]12CO[C@@H]1C[C@H](O)[C@@]1(C)C(=O)[C@H](O)C3=C(C)[C@@H](OC(=O)[C@H](O)[C@@H](NC(=O)OC(C)(C)C)c4ccccc4)C[C@@](O)([C@@H](OC(=O)c4ccccc4)[C@H]21)C3(C)C | Palmitoyl-protein thioesterase 1 | enzyme activity | inhibitor | – | 125 µM | inhibition | 10.3%
N=C(N)NCCC[C@H](NC(=O)[C@H](Cc1ccc(I)cc1)NC(=O)[C@H](Cc1cscn1)NC(=O)CCc1ccccc1)C(=O)c1nc2ccccc2s1 | Transmembrane protease serine 6 | enzyme activity | inhibitor | – | 0.1 µM | remaining activity | 90%
NCCCCCC(=O)O | Palmitoyl-protein thioesterase 1 | enzyme activity | inhibitor | – | 312 µM | inhibition | 17.1%
C=CC(=O)N1CCC(COCC(=O)N2CCN(c3nc(-c4cnc(N)nc4C(F)F)nc(N4CCOC[C@@H]4C)n3)CC2)CC1 | Protein kinase C delta type (PRKCD, Homo sapiens, UniProt Q05655) | binding | – | competition with immobilised ligand | 1 µM | remaining binding | 100%
CNc1ncc2c(/C=C/C(=O)N3CCC(OC)CC3)nn(Cc3cccc(C(F)(F)F)c3)c2n1 | Cyclin-dependent kinase 6, with cyclin D2 (CDK6, Homo sapiens, UniProt Q00534) | enzyme activity | inhibitor | radiometric | 1 µM | remaining activity | 92%
CCCC[C@H](NC(=O)[C@H](Cc1cscn1)NC(=O)CCc1ccccc1)C(=O)N[C@@H](CCCNC(=N)N)C(=O)c1nc2ccccc2s1 | Transmembrane protease serine 6 | enzyme activity | inhibitor | – | 0.1 µM | remaining activity | 22%
CC1CNC(=O)NC1=O (stereo not drawn) | Palmitoyl-protein thioesterase 1 | enzyme activity | inhibitor | – | 125 µM | inhibition | -1.19%
CC(C)[C@@H](NC(=O)[C@H](Cc1cscn1)NC(=O)CCc1ccccc1)C(=O)N[C@@H](CCCNC(=N)N)C(=O)c1nc2ccccc2s1 | Transmembrane protease serine 6 | enzyme activity | inhibitor | – | 0.1 µM | remaining activity | 68%
CCCCC/C=C\C/C=C\CCCCCCCC(=O)O | Palmitoyl-protein thioesterase 1 | enzyme activity | inhibitor | – | 156 µM | inhibition | 40.4%
Cc1cc([C@@H](C)Nc2ccccc2C(=O)O)c2nc(N3CCC(F)(F)CC3)c(C#N)c(=O)n2c1 | Serine/threonine-protein kinase B-raf (BRAF, Homo sapiens, UniProt P15056) | binding | – | competition with immobilised ligand | 10 µM | remaining binding | 74%
CC(C)[C@@H](CC(=O)N[C@@H](CCCNC(=N)N)C(=O)c1nc2ccccc2s1)NC(=O)[C@H](Cc1cscn1)NC(=O)CCc1ccccc1 | Transmembrane protease serine 6 | enzyme activity | inhibitor | – | 0.1 µM | remaining activity | 100%
